Results from PubChem BioAssay.
Activity calls are given as the source filed them.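 Rule for the calls, unless noted: active = viability at or below 10% of carrier control in both of two separate runs; inconclusive = viability at or below 10% in only one of the two runs; inactive = the rest.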

Assays:
[1] = reducers of endogenous Her2 protein level, primary screen, SKBR3 breast tumor cells, AlphaScreen, ATP viability (AID 461;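 active = Her2 level under about 52% in both replicate screens, with viability over 70% of control, limit read from the data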;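 for Her2 level: lower value means less Her2 protein in the cells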;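 for viability: percent of carrier control wells set as 100% viability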); details: 18-24 h, measured here: SKBR3 viability, ATP luminescence, at 10 µM
[2] = molecular target: Receptor tyrosine-protein kinase erbB-2 (Homo sapiens) (UniProt P04626); experiment: as above; details: 18-24 h, at 10 µM, stronger effect = lower value
Chain of Receptor tyrosine-protein kinase erbB-2 (Homo sapiens) (P04626 whole entry, looked up): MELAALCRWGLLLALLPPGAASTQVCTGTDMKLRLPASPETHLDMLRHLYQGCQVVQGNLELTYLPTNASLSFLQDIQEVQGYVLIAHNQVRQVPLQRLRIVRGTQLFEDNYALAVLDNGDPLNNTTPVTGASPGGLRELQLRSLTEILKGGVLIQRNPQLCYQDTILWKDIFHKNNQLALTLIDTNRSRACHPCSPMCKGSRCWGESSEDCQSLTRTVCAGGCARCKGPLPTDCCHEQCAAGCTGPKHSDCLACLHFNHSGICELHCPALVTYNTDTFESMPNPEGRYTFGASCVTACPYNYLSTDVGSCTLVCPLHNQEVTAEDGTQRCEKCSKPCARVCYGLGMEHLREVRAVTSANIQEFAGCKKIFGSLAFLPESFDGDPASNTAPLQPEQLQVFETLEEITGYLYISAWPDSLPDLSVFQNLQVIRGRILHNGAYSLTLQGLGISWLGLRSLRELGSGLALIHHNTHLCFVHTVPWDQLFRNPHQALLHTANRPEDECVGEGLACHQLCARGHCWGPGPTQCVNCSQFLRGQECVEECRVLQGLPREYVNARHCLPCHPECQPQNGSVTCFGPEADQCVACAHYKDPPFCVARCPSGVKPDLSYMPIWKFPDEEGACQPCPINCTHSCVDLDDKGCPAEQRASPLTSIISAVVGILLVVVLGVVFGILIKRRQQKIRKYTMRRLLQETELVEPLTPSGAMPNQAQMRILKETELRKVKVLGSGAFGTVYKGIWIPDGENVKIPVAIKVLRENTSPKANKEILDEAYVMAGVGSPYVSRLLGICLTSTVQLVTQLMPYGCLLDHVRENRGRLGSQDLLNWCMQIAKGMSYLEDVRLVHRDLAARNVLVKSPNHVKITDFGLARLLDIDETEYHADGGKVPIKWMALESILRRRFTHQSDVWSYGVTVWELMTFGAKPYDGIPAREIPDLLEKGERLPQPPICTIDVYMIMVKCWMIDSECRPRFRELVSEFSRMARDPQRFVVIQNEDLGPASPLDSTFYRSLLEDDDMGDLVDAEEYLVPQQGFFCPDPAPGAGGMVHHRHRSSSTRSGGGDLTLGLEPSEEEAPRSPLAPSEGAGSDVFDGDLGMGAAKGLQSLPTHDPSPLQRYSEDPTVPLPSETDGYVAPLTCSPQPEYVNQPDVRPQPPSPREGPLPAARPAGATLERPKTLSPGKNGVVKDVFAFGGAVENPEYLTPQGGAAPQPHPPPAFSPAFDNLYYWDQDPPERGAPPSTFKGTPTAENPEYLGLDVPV

[3] = SK-BR-3 cell growth inhibitors, pilot screen, 24 h, human (AID 572); details: SK-BR-3 viability, CellTiter-Glo luminescence, at 10 µM, stronger effect = lower value;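 note: compound exposure lasted between 18 and 24 h rather than exactly 24 h; 100% = carrier-treated control wells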
[4] = HUVEC growth inhibition – cell-based, human, primary screen (AID 575;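 active = viability at or below 30% in both replicate assays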;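 note: 100% = median of untreated cell wells with 0.1% DMSO on each plate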); details: HUVEC proliferation, CellTiter-Glo luminescence, 72 h; at 10 µM; stronger effect = lower value
Procedure, shortened: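 Assay system: primary human umbilical vein endothelial cells / Buffer or medium: endothelial basal medium with 2% FBS plus growth supplements / Compound dosing: one dose, 10 µM final, 0.1% DMSO / Timing: 72 h treatment at 37 °C / Signal: CTG luminescence / Benchmarks: 32 DMSO-only cell-control wells (high), 32 MePR drug-control wells (low) per plate / Plate: collagen-coated 384-well format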

[5] = growth inhibitors of H69AR lung tumor, primary screen, human, duplicate replicates (AID 580;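 active = viability at or under a set limit in both replicates, limit being median viability minus 3 SD, cut at about 48% in these data, passing the limit was not always enough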;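 note: 100% = mean luminescence of untreated wells and 0% = no signal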); details: H69AR lung tumor cells viability, ATP luminescence, 72 h; at 10 µM; stronger effect = lower value
[6] = reversal of MRP1-mediated doxorubicin resistance, pilot screen, H69AR cells, doxorubicin co-treatment (AID 601;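 active = viability loss from added drug above about 55%, and viability with drug at most 40%, in both replicates, limit read from the data, passing the limit was not always enough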); details: CellTiter-Glo, 72 h, at 10 µM; for differential viability (reversal): stronger effect = higher value
[7] = 384-well plate pilot, post-Golgi transport modulator project, inhibition of yeast transport mutant growth (AID 636; in the data active = inhibition above about 31%); details: absorbance 615 nm, about 18 h, stronger effect = higher value
[8] = growth suppression of yeast trafficking mutant, preliminary HTS, modulators of trafficking downstream of Golgi apparatus project, 1536-format plate, OD 615 nm (AID 637; in the data active = inhibition above about 30%); details: yeast transport mutant growth, absorbance 615 nm, 18 h; stronger effect = higher value
[9] = H69AR cells + 2 uM doxorubicin, measured here: viability with 2 uM doxorubicin, stronger effect = lower value
[10] = H69AR cells, compound alone cytotoxicity

Row | Compound | viability [1] [%] | Her2 level [2] | viability [3] | viability [4] | viability [5] | differential viability (reversal) ([6]; H69AR cells + 2 uM doxorubicin) | viability [6, 9] [%] | viability [6, 10] [%] | inhibition [7] | inhibition [8]
1 | CCOC(=O)CC12CN3CN(C1)CC(CC(=O)OCC)(C3)C2=O | 94 | 86% (inactive) | 94% (inactive) | 89.1% (inactive) | 98.3% (inactive) | 3.54% (inactive) | 94.7 | 98.3 | -5.95% (inactive) | 0.49% (inactive)
2 | CC(=O)N1CCN(C(=O)COc2ccc(Br)cc2)CC1 | 108 | 92.5% (inactive) | 108% (inactive) | 113% (inactive) | 105% (inactive) | 20.5% (inactive) | 84.6 | 105 | -2.03% (inactive) | 0.16% (inactive)
3 | CCOC(=O)N1CCN(CC(O)COc2ccccc2C(C)CC)CC1 (stereo not given) | 104 | 92.5% (inactive) | 104% (inactive) | 99% (inactive) | 94.7% (inactive) | 1.52% (inactive) | 93.2 | 94.7 | 31.6% (active) | 29.2% (inactive)
4 | S=c1[nH]nc(-c2cccc(Br)c2)o1 | 91 | 130% (inactive) | 91% (inactive) | 88.2% (inactive) | 96.1% (inactive) | 3.51% (inactive) | 92.6 | 96.1 | -1.58% (inactive) | -8.83% (inactive)
5 | COc1ccc(OC)c(C(=O)CSc2nnc(-c3ccc(OC)c(OC)c3)o2)c1 | 104 | 104% (inactive) | 104% (inactive) | 75.9% (inactive) | 74.5% (inactive) | 0.865% (inactive) | 73.7 | 74.5 | -5.32% (inactive) | -8.85% (inactive)
6 | COc1ccc(-c2nnc(SCC(=O)NC(=O)NCc3ccco3)o2)cc1 | 102 | 85.5% (inactive) | 102% (inactive) | 85.9% (inactive) | 86.8% (inactive) | -1.33% (inactive) | 88.1 | 86.8 | -0.65% (inactive) | -2.46% (inactive)
7 | CCN(CC)CCCN1C(=O)C(=O)/C(=C(/O)c2ccccc2)C1c1ccccn1 (stereo not given) | 96.5 | 100% (inactive) | 96.5% (inactive) | 111% (inactive) | 96% (inactive) | 6.26% (inactive) | 89.7 | 96 | -1.35% (inactive) | -4.92% (inactive)
8 | COc1ccccc1CNS(=O)(=O)c1ccc(NC(C)=O)cc1 | 94.5 | 84% (inactive) | 94.5% (inactive) | 106% (inactive) | 92.9% (inactive) | -7.69% (inactive) | 101 | 92.9 | -5.73% (inactive) | 2.22% (inactive)
9 | CCOc1cccc(/C(O)=C2/C(=O)C(=O)N(CCN3CCOCC3)C2c2cccnc2)c1 (stereo not given) | 98.5 | 99.5% (inactive) | 98.5% (inactive) | 87.3% (inactive) | 103% (inactive) | 5.18% (inactive) | 98.2 | 103 | -3.68% (inactive) | -3.17% (inactive)
10 | CCc1ccc(CN(C)CCc2ccccn2)cc1 | 108 | 86% (inactive) | 108% (inactive) | 106% (inactive) | 102% (inactive) | 16.7% (inactive) | 85.8 | 102 | -5.62% (inactive) | -3.02% (inactive)
11 | CCOC(=O)Cc1nnc2c(Nc3ccc(C)cc3)nc3nonc3n12 | 97 | 76% (inactive) | 97% (inactive) | 74.9% (inactive) | 94% (inactive) | -1.2% (inactive) | 95.2 | 94 | -4% (inactive) | 7.7% (inactive)
12 | CCOc1ccc2[nH]c(=O)c(C(c3nnnn3Cc3ccco3)N3CCC(C)CC3)cc2c1 (stereo not given) | 80.5 | 81.5% (inactive) | 80.5% (inactive) | 82.3% (inactive) | 85.7% (inactive) | -1.93% (inactive) | 87.7 | 85.7 | -5.34% (inactive) | 3.02% (inactive)
13 | CC(C)c1nnc(SCC(=O)NCc2ccco2)n1C | 105 | 91% (inactive) | 105% (inactive) | 94.7% (inactive) | 79.6% (inactive) | -5.55% (inactive) | 85.2 | 79.6 | -0.14% (inactive) | 4.76% (inactive)
14 | O=C(NCc1ccco1)c1cnc2n(c1=O)CCS2 | 101 | 94.5% (inactive) | 101% (inactive) | 91.3% (inactive) | 89.5% (inactive) | 0.265% (inactive) | 89.2 | 89.5 | 0.78% (inactive) | -1.48% (inactive)
15 | Cn1c(=O)c2nc(Cl)n(Cc3ccc(Cl)cc3Cl)c2n(C)c1=O | 96 | 75% (inactive) | 96% (inactive) | 105% (inactive) | 88.3% (inactive) | 12.5% (inactive) | 75.9 | 88.3 | -3.2% (inactive) | 7.58% (inactive)
16 | Cc1nnc2sc(-c3cccc(NC(=O)c4cccnc4)c3)nn12 | 87.5 | 104% (inactive) | 87.5% (inactive) | 90.2% (inactive) | 87.8% (inactive) | -8.91% (inactive) | 96.7 | 87.8 | -2.7% (inactive) | 36.7% (active)
